Test results from ChEMBL document CHEMBL4130608, “Isolation, Derivative Synthesis, and Structure-Activity Relationships of Antiparasitic Bromopyrrole Alkaloids from the Marine Sponge Tedania brasiliensis” (J Nat Prod, 2018).
Values after ≈ are worked out from the molar mass of the structure shown.

Legend:
Leishmania donovani = test: Antileishmanial activity against Leishmania donovani MHOM/ET/67/L82 amastigote forms after 72 hrs by alamar blue staining based fluorescence assay; format: functional, organism-based; details: MHOM/ET/67/L82, 72 h
[1] = system: Trypanosoma brucei rhodesiense; test: Antitrypanosomal activity against Trypanosoma brucei rhodesiense STIB 900 bloodstream forms after 72 hrs by alamar blue staining based fluorescence assay; format: functional, organism-based; details: STIB 900, 72 h
Leishmania amazonensis [2] = test: Antileishmanial activity against Leishmania amazonensis amastigotes infected in BALB/c mouse BMDM assessed as reduction in intracellular amastigotes after 24 hrs by microscopic analysis; format: functional, organism-based
In short: (§1)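 BALB/c bone marrow macrophages infected with stationary-phase L. amazonensis promastigotes (MOI 10) for 1 h, then washed and held 24 h at 33 °C, 5% CO2. Treated with 6.125, 25, 50 or 100 μM for 24 h at 33 °C. Cells MeOH-fixed and stained. Amastigotes counted in 300 cells per coverslip on triplicate coverslips. Expressed as % reduction versus untreated infected cells. Two independent experiments.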

Leishmania amazonensis [3] = test: Antileishmanial activity against Leishmania amazonensis amastigotes infected in BALB/c mouse BMDM assessed as reduction in intracellular amastigotes at 6.125 uM after 24 hrs by microscopic analysis relative to control; format: functional; parameters: scale not given: the % may be the effect or the level left; in short: as §1
[4] = Cytotoxicity against human HepG2 cells after 24 hrs by MTT assay; format: cell-based; details: read-out: MDL50
In short: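 HepG2 cells grown in RPMI-1640 with 10% FBS, seeded at 5 × 10^3 cells/well and allowed to adhere for 18 h. Exposed to 1,000–1 μg/mL for 24 h at 37 °C, 5% CO2. MTT (5 mg/mL stock) added for 3 h, formazan dissolved in DMSO, absorbance read at 570 and 630 nm. Viability expressed as % of untreated control after background subtraction.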

Trypanosoma cruzi = test: Antitrypanosomal activity against Trypanosoma cruzi Y epimastigotes after 24 hrs by MTT assay; format: functional, organism-based
In short: (§2)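 Promastigotes (L. amazonensis, L. infantum; 26 °C, M199 with 20% heat-inactivated FBS, hemin, adenine, L-glutamine, plus 5% human urine for L. infantum) or T. cruzi Y epimastigotes (LIT with hemin, 10% FCS, 28 °C). Exposed to a series of concentrations for 24 h. Viability read by MTT. EC50 from sigmoidal fit of concentration–response. Triplicates, repeated two or three times.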

Leishmania amazonensis [5] = test: Antileishmanial activity against Leishmania amazonensis MHOM/BR/1973/M2269 promastigotes after 24 hrs by MTT assay; format: functional, organism-based; details: MHOM/BR/1973/M2269, 24 h; in short: as §2
Leishmania amazonensis [6] = test: Antileishmanial activity against Leishmania amazonensis amastigotes infected in BALB/c mouse BMDM assessed as reduction in intracellular amastigotes at 100 uM after 24 hrs by microscopic analysis relative to control; format: functional; parameters: scale not given: the % may be the effect or the level left; in short: as §1
Plasmodium falciparum [7] = test: Antiplasmodial activity against drug-sensitive blood stage Plasmodium falciparum 3D7 by SYBR green 1 staining based fluorescence assay; format: functional, organism-based
In short: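 Sorbitol-synchronized ring-stage 3D7 exposed to a range of concentrations (samples in 0.05% DMSO), in triplicate. Then lysed with Tris/EDTA/saponin/Triton buffer containing SYBR Green I (1:20000) for 30 min. IC50 from curve fitting against untreated growth.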

Leishmania infantum = test: Antileishmanial activity against Leishmania infantum MHOM/BR/1972/LD promastigotes after 24 hrs by MTT assay; format: functional, organism-based; in short: as §2
[8] = Selectivity index, ratio of MDL50 for human HepG2 cells to IC50 for drug-sensitive blood stage Plasmodium falciparum 3D7; format: toxicity; details: HepG2 cells versus blood stage Plasmodium falciparum 3D7, read-out: Selectivity Index
BMDM = test: Cytotoxicity against BALB/c mouse BMDM after 24 hrs by MTT assay; format: cell-based
In short: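 Differentiated BALB/c female mouse bone marrow macrophages incubated at 37 °C with increasing concentrations for 24 h. Viability read by MTT and CC50 calculated.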

Leishmania amazonensis [9] = test: Antileishmanial activity against Leishmania amazonensis amastigotes infected in BALB/c mouse BMDM assessed as reduction in intracellular amastigotes at 25 uM after 24 hrs by microscopic analysis relative to control; format: functional; parameters: scale not given: the % may be the effect or the level left; in short: as §1
Leishmania amazonensis [10] = test: Antileishmanial activity against Leishmania amazonensis amastigotes infected in BALB/c mouse BMDM assessed as reduction in intracellular amastigotes at 50 uM after 24 hrs by microscopic analysis relative to control; format: functional; parameters: scale not given: the % may be the effect or the level left; in short: as §1
Plasmodium falciparum [11] = test: Antiplasmodial activity against chloroquine/cycloguanil/pyrimethamine-resistant blood stage Plasmodium falciparum K1 by SYBR green 1 staining based fluorescence assay; format: functional, organism-based
In short: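 Freshly sorbitol-synchronized ring stages were exposed in triplicate to a concentration series, solubilized in 0.05% DMSO (v/v), alongside sample-free cultures. Cells were lysed for 30 min in 20 mM Tris pH 7.5, 5 mM EDTA, 0.008% saponin and 0.08% Triton X-100 with SYBR green I (1:20000). IC50 was obtained by curve fitting against untreated growth.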

Plasmodium falciparum [12] = test: Antiplasmodial activity against chloroquine/pyrimethamine-resistant Plasmodium falciparum K1 assessed as reduction in [3H]hypoxanthine incorporation pretreated for 48 hrs followed by [3H]hypoxanthine addition measured after 24 hrs by liquid scintillation counting method; format: functional, organism-based

Compound	EC50 (Trypanosoma cruzi)	EC50 (Leishmania amazonensis [5])	IC50 (Plasmodium falciparum [7])	EC50 (Leishmania infantum)	further results
O=C(O)CC1CNC(=O)c2cc(Br)c(Br)n21 (stereo not drawn)	–	–	–	–	IC50 (Leishmania donovani): 3.85 µg/mL (≈ 10.9 µM); IC50 [1]: 1.53 µg/mL (≈ 4.35 µM)
O=C(NCCCNCCCCNCCCNC(=O)c1cc(Br)c(Br)[nH]1)c1cc(Br)c(Br)[nH]1	> 100 µM	44 µM	2 µM	18 to 19 µM	Activity (Leishmania amazonensis [2]): Dose-dependent effect; Activity (Leishmania amazonensis [3]): 27.3%; CC50 at 24 h [4]: 99 µM; Activity (Leishmania amazonensis [6]): 81.2%; selectivity ratio [8]: 52; CC50 (BMDM): > 100 µM; Activity (Leishmania amazonensis [9]): 45.4%; Activity (Leishmania amazonensis [10]): 51%
Cc1cccc(C(=O)NCCCCNCCCNC(=O)c2cccc(C)n2)n1	> 100 µM	> 100 µM	> 10 µM	> 100 µM	–
O=C(NCCCCCCNCCCCCCNC(=O)c1cc(Br)c(Br)[nH]1)c1cc(Br)c(Br)[nH]1	> 100 µM	> 100 µM	2 µM	> 100 µM	CC50 at 24 h [4]: 263 µM; selectivity ratio [8]: 101
Cc1ccc(C(=O)NCCCCNCCCNC(=O)c2ccc(C)s2)s1	> 100 µM	> 100 µM	> 10 µM	> 100 µM	–
CC(=O)N(CCCCNC(=O)c1cc(Br)c(Br)[nH]1)CCCNC(=O)c1cc(Br)c(Br)[nH]1	> 100 µM	> 100 µM	> 10 µM	> 100 µM	–
CN(CCCCNC(=O)c1cc(Br)c(Br)[nH]1)CCCNC(=O)c1cc(Br)c(Br)[nH]1	> 100 µM	> 100 µM	4 µM	> 100 µM	CC50 at 24 h [4]: 160 µM; selectivity ratio [8]: 35
O=C(NCCCCNCCCNC(=O)c1cc(Br)c[nH]1)c1cc(Br)c[nH]1	> 100 µM	> 100 µM	7 µM	> 100 µM	CC50 at 24 h [4]: ≥ 400 µM; selectivity ratio [8]: ≥ 54
O=C(NCCCCNCCCNC(=O)c1cccc(Cl)n1)c1cccc(Cl)n1	> 100 µM	> 100 µM	> 10 µM	> 100 µM	–
CC1(C)N=C(N)N=C(N)N1c1ccc(Cl)cc1 [CYCLOGUANIL]	–	–	0.01 µM	–	IC50 (Plasmodium falciparum [11]): 540 nM
O=C(NCCCCNCCCNC(=O)c1nc2ccccc2[nH]1)c1nc2ccccc2[nH]1	> 100 µM	> 100 µM	> 10 µM	> 100 µM	–
O=C(NCCCCNCCCNC(=O)c1ccc(F)[nH]1)c1ccc(F)[nH]1	> 100 µM	> 100 µM	> 10 µM	> 100 µM	–
O=C(NCCCCCNC(=O)c1cc(Br)c(Br)[nH]1)c1cc(Br)c(Br)[nH]1	7 µM	19 µM	> 10 µM	24 µM	CC50 (BMDM): 52 µM
O=C(NCCSCCNC(=O)c1cc(Br)c(Br)[nH]1)c1cc(Br)c(Br)[nH]1	24 µM	43 µM	> 10 µM	24 µM	CC50 (BMDM): 66 µM
O=C(NCCCCNCCCNC(=O)c1cc(Cl)c(Cl)[nH]1)c1cc(Cl)c(Cl)[nH]1	> 100 µM	> 100 µM	> 10 µM	> 100 µM	–
NC1=N/C(=C\CCNC(=O)c2cc(Br)c[nH]2)C(=O)N1	–	–	–	–	IC50 (Plasmodium falciparum [12]): 1.34 µg/mL (≈ 4.11 µM)
[N-]=[N+]=NCC(=O)N(CCCCNC(=O)c1cc(Br)c(Br)[nH]1)CCCNC(=O)c1cc(Br)c(Br)[nH]1	> 50 µM	> 100 µM	> 10 µM	> 100 µM	–
O=C(NCCCCNCCCNC(=O)c1ccc(Br)s1)c1ccc(Br)s1	> 100 µM	76 µM	> 10 µM	20 µM	Activity (Leishmania amazonensis [2]): Dose-dependent effect; Activity (Leishmania amazonensis [3]): 46.4%; Activity (Leishmania amazonensis [6]): 79.5%; CC50 (BMDM): > 100 µM; Activity (Leishmania amazonensis [9]): 41.5%; Activity (Leishmania amazonensis [10]): 58.8%
O=C(NCCCCCNC(=O)c1ccc[nH]1)c1ccc[nH]1	> 50 µM	> 100 µM	> 10 µM	> 100 µM	–
Cc1ccc(C(=O)NCCCCNCCCNC(=O)c2ccc(C)o2)o1	> 100 µM	> 100 µM	> 10 µM	> 100 µM	–
NC1NC(=O)/C(=C2/CCNC(=O)c3[nH]cc(Br)c32)N1 (stereo not drawn) [SPONGIACIDIN B]	–	–	–	–	IC50 (Plasmodium falciparum [12]): 1.09 µg/mL (≈ 3.34 µM)
O=C(NCCCCNCCCNC(=O)c1cc(Br)c(Br)o1)c1cc(Br)c(Br)o1	> 100 µM	18 µM	3 µM	23 µM	Activity (Leishmania amazonensis [2]): Dose-dependent effect; Activity (Leishmania amazonensis [3]): 55.6%; CC50 at 24 h [4]: ≥ 400 µM; Activity (Leishmania amazonensis [6]): 77.4%; selectivity ratio [8]: ≥ 125; CC50 (BMDM): 82 µM; Activity (Leishmania amazonensis [9]): 35%; Activity (Leishmania amazonensis [10]): 60%
O=C(NCCCCNCCCNC(=O)c1ccc[nH]1)c1ccc[nH]1	> 100 µM	> 100 µM	> 10 µM	> 100 µM	–
O=C(NCCCCNCCCNC(=O)c1cc2ccccc2[nH]1)c1cc2ccccc2[nH]1	> 100 µM	> 100 µM	> 10 µM	> 100 µM	–
NC[C@H]1[C@@H]2CN3C(=O)c4cc(Br)c(Br)n4[C@H]4NC(N)=N[C@]43[C@H]2[C@@]2(N=C(N)N[C@@H]2O)[C@@H]1Cl	–	–	–	–	IC50 (Leishmania donovani): 1.48 µg/mL (≈ 2.56 µM); IC50 [1]: 0.46 µg/mL (≈ 0.796 µM); IC50 (Plasmodium falciparum [12]): 1.48 µg/mL (≈ 2.56 µM)
O=C(NCCCCCCCCNC(=O)c1cc(Br)c(Br)[nH]1)c1cc(Br)c(Br)[nH]1	> 100 µM	> 100 µM	> 10 µM	> 100 µM	–
